Measurements reported in ChEMBL document CHEMBL1125228, “A 3-D model for 5-HT1A-receptor agonists based on stereoselective methyl-substituted and conformationally restricted analogues of 8-hydroxy-2-(dipropylamino)tetralin” (J Med Chem, 1991).
Values joined by “and” are separate entries in the source; they are usually repeats but may differ in a detail not shown here. Equal values may be shown once.

Legend:
[1] = tested on: Rattus norvegicus; experiment: In vivo accumulation of DOPA in brain stem of rat brain at a dose of 0.1 umol/kg.; type: functional
Procedure, shortened: (§1)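 Hydrochlorides given sc in the neck (5 mL/kg) to rats, either untreated or reserpine-pretreated (5 mg/kg sc, 6 h before). Decarboxylase inhibitor NSD 1015 (100 mg/kg ip or 60 mg/kg sc) given 30 min later; rats decapitated after another 30 min. Striatum, limbic system, hemispheres and brain stem dissected on ice and homogenized in 0.1 M perchloric acid with α-methyl-DOPA internal standard. DOPA, DA, 5-HTP and 5-HT measured by ion-pair reversed-phase HPLC with electrochemical detection.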

[2] = tested on: Rattus norvegicus; experiment: In vivo accumulation of DOPA in brain stem of rat brain at a dose of 0.32 umol/kg.; type: functional; procedure, shortened: as §1
[3] = tested on: Rattus norvegicus; experiment: In vivo accumulation of DOPA in brain stem of rat brain at a dose of 1 umol/kg.; type: functional; procedure, shortened: as §1
[4] = tested on: Rattus norvegicus; experiment: In vivo accumulation of 5-HT in striatum of rat brain at a dose of 0.1 umol/kg.; type: functional; procedure, shortened: as §1
[5] = tested on: Rattus norvegicus; experiment: In vivo accumulation of 5-HT in striatum of rat brain at a dose of 0.32 umol/kg.; type: functional; procedure, shortened: as §1
[6] = tested on: Rattus norvegicus; experiment: In vivo accumulation of 5-HT in striatum of rat brain at a dose of 1 umol/kg.; type: functional; procedure, shortened: as §1
[7] = tested on: Rattus norvegicus; experiment: In vivo accumulation of 5-HTP in striatum of rat brain at a dose of 0.1 umol/kg.; type: functional; procedure, shortened: as §1
[8] = tested on: Rattus norvegicus; experiment: In vivo accumulation of 5-HTP in striatum of rat brain at a dose of 0.32 umol/kg.; type: functional; procedure, shortened: as §1
[9] = tested on: Rattus norvegicus; experiment: In vivo accumulation of 5-HTP in striatum of rat brain at a dose of 1 umol/kg.; type: functional; procedure, shortened: as §1
[10] = tested on: Rattus norvegicus; experiment: In vivo accumulation of DA in striatum of rat brain at a dose of 0.1 umol/kg.; type: functional; procedure, shortened: as §1
[11] = tested on: Rattus norvegicus; experiment: In vivo accumulation of DA in striatum of rat brain at a dose of 0.32 umol/kg.; type: functional; procedure, shortened: as §1
[12] = tested on: Rattus norvegicus; experiment: In vivo accumulation of DA in striatum of rat brain at a dose of 1 umol/kg.; type: functional; procedure, shortened: as §1
[13] = tested on: Rattus norvegicus; experiment: In vivo accumulation of DOPA in limbic of rat brain at a dose of 0.32 umol/kg.; type: functional
Procedure, shortened: (§2)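 Rats, reserpine-pretreated (5 mg/kg, i.e. 9 μmol/kg sc, 6 h before) or nonpretreated, given test hydrochloride sc in the neck (injection volume 5 mL/kg). Decarboxylase inhibitor NSD 1015 (100 mg/kg ip or 60 mg/kg sc) given 30 min later; decapitation after another 30 min. Brain dissected on ice into striatum, limbic system, hemispheres, brain stem. Homogenized in 0.1 M perchloric acid with α-methyl-DOPA internal standard; DOPA measured by ion-pair reversed-phase HPLC with electrochemical detection.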

[14] = tested on: Rattus norvegicus; experiment: In vivo accumulation of DOPA in limbic of rat brain at a dose of 1 umol/kg.; type: functional; procedure, shortened: as §2
[15] = tested on: Rattus norvegicus; experiment: In vivo accumulation of 5-HTP in hemisphere of rat brain at a dose of 0.1 umol/kg.; type: functional; procedure, shortened: as §1
[16] = tested on: Rattus norvegicus; experiment: In vivo accumulation of 5-HTP in hemisphere of rat brain at a dose of 0.32 umol/kg.; type: functional; procedure, shortened: as §1
[17] = tested on: Rattus norvegicus; experiment: In vivo accumulation of 5-HTP in hemisphere of rat brain at a dose of 1 umol/kg.; type: functional; procedure, shortened: as §1
[18] = tested on: Rattus norvegicus; experiment: In vivo accumulation of DOPA in hemisphere of rat brain at a dose of 0.1 umol/kg.; type: functional; procedure, shortened: as §2
[19] = tested on: Rattus norvegicus; experiment: In vivo accumulation of DOPA in hemisphere of rat brain at a dose of 0.32 umol/kg.; type: functional; procedure, shortened: as §2
[20] = tested on: Rattus norvegicus; experiment: In vivo accumulation of 5-HTP in brain stem of rat brain at a dose of 0.1 umol/kg.; type: functional; procedure, shortened: as §1
[21] = tested on: Rattus norvegicus; experiment: In vivo accumulation of 5-HTP in brain stem of rat brain at a dose of 0.32 umol/kg.; type: functional; procedure, shortened: as §1
[22] = tested on: Rattus norvegicus; experiment: In vivo accumulation of 5-HTP in brain stem of rat brain at a dose of 1 umol/kg.; type: functional; procedure, shortened: as §1
[23] = tested on: Rattus norvegicus; experiment: In vivo accumulation of DOPA in striatum of rat brain at a dose of 0.1 umol/kg.; type: functional; procedure, shortened: as §2
[24] = tested on: Rattus norvegicus; experiment: In vivo accumulation of DOPA in striatum of rat brain at a dose of 0.32 umol/kg.; type: functional; procedure, shortened: as §2
[25] = tested on: Rattus norvegicus; experiment: In vivo accumulation of DOPA in striatum of rat brain at a dose of 1 umol/kg.; type: functional; procedure, shortened: as §2
[26] = tested on: Rattus norvegicus; experiment: In vivo accumulation of 5-HTP in limbic of rat brain at a dose of 1 umol/kg.; type: functional; procedure, shortened: as §1
[27] = tested on: Rattus norvegicus; experiment: In vivo accumulation of DOPA in limbic of rat brain at a dose of 0.1 umol/kg.; type: functional; procedure, shortened: as §2
[28] = tested on: Rattus norvegicus; experiment: In vivo accumulation of 5-HT in limbic of rat brain at a dose of 0.1 umol/kg.; type: functional, Limbic system; procedure, shortened: as §1
[29] = tested on: Rattus norvegicus; experiment: In vivo accumulation of 5-HT in limbic of rat brain at a dose of 0.32 umol/kg.; type: functional; procedure, shortened: as §1
[30] = tested on: Rattus norvegicus; experiment: In vivo accumulation of 5-HT in limbic of rat brain at a dose of 1 umol/kg.; type: functional; procedure, shortened: as §1
[31] = tested on: Rattus norvegicus; experiment: In vivo accumulation of 5-HTP in limbic of rat brain at a dose of 0.1 umol/kg.; type: functional; procedure, shortened: as §1
[32] = tested on: Rattus norvegicus; experiment: In vivo accumulation of 5-HTP in limbic of rat brain at a dose of 0.32 umol/kg.; type: functional; procedure, shortened: as §1

CCCN1CCC[C@H]2c3c(O)cccc3CC[C@@H]21
Control [1]: 93.2%
Control [2]: 110.1%
Control [3]: 133.3%
Control [4]: 98.1%
Control [5]: 81.6%
Control [6]: 134.9%
Control [7]: 55.3%
Control [8]: 51.5%
Control [9]: 44.7%
Control [10]: 123.1%
Control [11]: 108.2%
Control [12]: 115.8%
Control [13]: 115.9% and 107.8%
Control [14]: 107.3% and 111%
Control [15]: 74.7%
Control [16]: 60.8%
Control [17]: 43%
Control [18]: 97%
Control [19]: 114%
Control [20]: 90.8%
Control [21]: 70.7%
Control [22]: 61.1%
Control [23]: 109.3%
Control [24]: 113.6%
Control [25]: 117.6%
Control [26]: 52.3%
Control [27]: 95.9% and 124.5%
Control [28]: 126.7%
Control [29]: 138.1%
Control [30]: 170.1%
Control [31]: 85.1%
Control [32]: 69.7%
